Results reported in the EternaBench riboswitch data.

Test system: MS2 coat protein
Assay: apparent Kd, MS2 coat protein; higher = weaker binding; RNA-MaP array; FMN 200 µM where present
Procedure, shortened: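 The apparent Kd is the median of filtered binding-curve fits, one per cluster, to green signal normalised to red-channel RNA signal and control-cluster median Fmax. The clusters were on Illumina sequencing chips, and stalled E. coli RNA polymerase had transcribed the designs on them. Titration used SNAP-549-labelled MS2 coat protein from 0.7 or 1.5 nM, doubling to 3 µM, without and then with constant ligand, in 100 mM Tris-HCl pH 7.5, 80 mM KCl, 4 mM MgCl2, BSA, DTT, yeast tRNA and Tween-20.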

[1] = designed as: OFF switch for flavin mononucleotide, no ligand
[2] = ligand present: flavin mononucleotide, designed as: OFF switch for flavin mononucleotide
[3] = designed as: ON switch for flavin mononucleotide, no ligand
[4] = ligand present: flavin mononucleotide, designed as: ON switch for flavin mononucleotide

Sequence	apparent Kd [1] [nM]	apparent Kd [2] [nM]	apparent Kd [3] [nM]	apparent Kd [4] [nM]
UAAUUAAUAAGAUCAAUUAAUUAACAUGAGGAUCACCCAUGUGAGGAUAUCAGCUCGAUUAGAGCUGAGAAGGCACAAUAAUUA	43.2	102		
UGUGUGUGGCAGGAUAUGCCGGUAGUAGGACGGGUAGAAGGGUCUACAUGAGGAUCACCCAUGUGGCCGGUUGG	17.7	17.7		
UCUGGUCGAGGAUAUACAAUCGUGCUUCGGCACGUAAGAUCACAUGAGGAUCACCCAUGUAGAAGGUGACCAGA	27.1	131		
AGUAUGUACGCAGGAUAUACAUGAGGAUCACCCAUGUGGAACAGUGUAGUGCUAGUUGAUCCUCAGUAGAAGGGCGGUCGAAUA	62.5	91.6		
AACAUGUCAGGAUAUGACUAAGGUGCUCGGUUGAGCCCUUAUCAGAAGGGACAUGAGGAUCACCCAUGUUCCGA	17.8	21.1		
UUGUUGUGUGUAGGAUAUGCGUGUUAUUAUUAUGCAGAAGGACAUGAGGAUCACCCAUGUGUAUUGUUAUUAUAUAUUAUAUAU	21.4	22.5		
CGGUCUUGCAACUAUUUGUUUCACAUGAGGAUCACCCAUGUCAGAAGGAGGUGCGUCUAUUAGACCUAGGAUAUGACGUGUAAG	15.5	26		
GCCAUCAUAUGAGGAUAUGACACCGAAACGGUGUCAGAAGGCAUGUCGAUAGACAUGAGGAUCACCCAUGUUUAGAUGAUGGCA			104	21.5
ACGCCCUGAGGAUAUCUUAUGCCGCACAUGAGGAUCACCCAUGUUCUCCUCCGGGCUCCGAGAGAAGGCAGGCCCA	8.82	10.2		
CCAGCGUGUGUGAGGAUAUGCUGGUCCUUGGAUCAGCAGAAGGCACAUGAGGAUCACCCAUGUGAGGACGUUGG	22.4	94.5		
UUACUAUCACAGAAGGGUAGAUAGUAUAUAGAUGCAGGAUAUGUGACAUGAGGAUCACCCAUGUUUCACCCACAUGAGGAUCAC	17.5	18.9		
GGGUGGCGUAGAGGAUAUGUGUUACAUGAGGAUCACCCAUGUGCAUAUGAUGUUCGUGUGUGUGCAUAGAAGGCUACGUCGCUA			28.3	24.3
AAAAAACAUGAGGAUCACCCAUGUCAGGAUAUCCUAAAAAAAAAAAAAAAAAAAAAAAGGAGAAGGGACAUAAA	119	309		
AGGAGGUUAGGAUAUGCUGCUCGUCACUUGCGUGAUGAGUAGCAGAAGGGACAUGAGGAUCACCCAUGUAAAAA	48.5	28.1		
UGGUACAUCGGAGGAUAUCAUGUAAAUACAUGAGGAUCACCCAUGUCGAUGGAGACAUCGGAGAUUGAGAAGGCCGAUGUACCG			166	8.66
AGUAACAGAGGAUAUACUGUUUUAUGUGUUUGUUAUUUUAAACAUGAGGAUCACCCAUGUAGAAGGCUGAAUGA	27.1	25.3		
GGUUGGCGAGGAUAUACAUGAGGAUCACCCAUGUGAGAGAAAAAAGUGAGUAAGAAAAGUAGAAGGCGCUGACG	40.1	302		
GACACUAUGUUUGUCAGAUAGAGAGAGGAUAUGGCUCAUGAGACAUGAGGAUCACCCAUGUAUAAUCAGAAGGCUCGAGUACGA			11.5	9.17
GCGACGGCGAAAGGAUAUCAAAAUCAACAGUGUUGAGAAGGUUCUCCGAGGGUCGCACAUGAGGAUCACCCAUGUCGCGAAUCU			13.1	10.3
UGGAUCAUCGGAGGAUAUCAUGUAGAUACAUGAGGAUCACCCAUGUCGAUGGAGACAUCGGAGAUUGAGAAGGCCGAUGAUCCU			543	30.9
GUAUUUAGAUAAGGAUAUAAGUCUAGGACAUGAGGAUCACCCAUGUGUGUCUUAGAAGGUAUUUGGGUAAUAUUGUUACAGUAA			160	114

Sequence	apparent Kd [1] [nM]	apparent Kd [2] [nM]	apparent Kd [3] [nM]	apparent Kd [4] [nM]
AAGAAGUCAGGAUAUCCAUGGCGGCACUUGCGUGGUGGCGUGGAGAAGGGACAUGAGGAUCACCCAUGUAAAGU	49	44.6		
GGAUAGGACAGAGGAUAUACGUGCUAGAGAUACGAGCAAAAUUUCCUCACAUGAGGAUCACCCAUGUAGAAGGCUGUCCUAUCG	32.5	578		
UAGUAGAUCCGAGGAUAUACAAUCCGGAAACGGUACAUGAGGAUCACCCAUGUAGAAGGCGGAUCUACAGGUACUAAAGUACCC	5.89	8.32		
GCGUAACAUGAGGAUCACCCAUGUGCCCGAGAAUUCGGGCCGAGAAGGGUGACCGGUCGUUUGGCACAGGAUAUCGACGUUGUG			31.5	12.7
UUCAUCGAUGAAGGAUAUCUAUGUCCAACAUGAGGAUCACCCAUGUUGAGGAUUACCUAUGUGUAGGAGAAGGUCAAUAUGACU			7.03	6.39
GCCAUCGCAUGAGGAUAUGGCACCGAAACGGUGCCAGAAGGCAUGUCAAUAGACAUGAGGAUCACCCAUGUAUUAUCGAUGGCA			274	29.1
UAUAUAUAGUAAGGAUAUGUAUUAAUUUUGUAAACAGAAGGUACUGACAUGAGGAUCACCCAUGUUUUAGUGUGGGCAUGUAGA	130	208		
UGGUGUGAGCUAUCACAUGACUGGGAGGAUAUGACAUGAGGAUCACCCAUGUGGGAUCUAAAUUGUCAGAAGGCUCGAUCUGGG	750	208		
UGCAUGCUAGGAUAUACGAAACAUUAGGGUUCUUCGUAUGAACAUGAGGAUCACCCAUGUAGAAGGAGCGUGCU	35.5	191		
CCACGUCACAUAUACAUGAGGAUCACCCAUGUCAAAAGACAUGAGGAUAUGGAUCCUAAUUGGAUCCAGAAGGCAUGGACGUGG			757	50.8
GUGGUACAUGAGGAUCACCCAUGUUAGGAUAUCGCGUGAGGUAAAACUUACACACACACGAGAAGGGACGACAU	88.6	56.2		
AAGUCGAGCGUGAGGAUAUCGUCCGGACGACCGAACGAGAAGGCACAUGAGGAUCACCCAUGUGAUUCAGCUCA	19	70.5		
AGGGAGUGAGGAUAUGCUGCUCGUCACUUGCGUGAUGAGUAGCAGAAGGUACAUGAGGAUCACCCAUGUAAAAA	28.4	19		
AUACUAAAUGAAGGAUAUCUAAGCAUACACCUGAGAGAAGGUCAUUUUGACAUGAGGAUCACCCAUGUUGUGGUUAAUGGGUUA	237	225		
AAUGGCGUGAUAACGCUAAUUAAAACAUGAGGAUCACCCAUGUAGGAUAUCCUACCGAAAUGGUAGGAGAAGGACAAGCAAUGA	33.4	27.7		
CAGCAAUGUGAGAAGGCUGCUCCGAUAAGGAGCAGAGGAUAUUACAUGAGGAUCACCCAUGUAUGAACCAAUAGCUGAAAUAAA	6.01	28.3		
UUGGACGUCGUAGGAUAUGUAGGAUUCUCCUACAUGAGGAUCACCCAUGUUGACAUGGAGGACGGACAGAAGGACGGUGUCCAU			14.1	5.64
CUGUUCCGUGUAGGAUAUGCAUAUUCUCAUUAUGCAGAAGGACAUGAGGAUCACCCAUGUAUGUUAUUAUCAUGUGUUACAUGU	31.4	163		
GAGUGGAAGGCCGCUACAUGAGGAUCACCCAUGUGCUAAGCACAGGAUAUCGCGCUAGCCCGGCGCGAGAAGGGUGACGGCCUG			674	339
AGUGUUGGAGGAUAUACAUGAGGAUCACCCAUGUACAUCACACAGUAUAUGAAACCAUGUAGAAGGCCAAUACA	55.8	73.8		
GUUCUUCCUGUAAGGAUAUCCAUGUAUCAAAGCAUGGAGAAGGUACAUGAGGAUCACCCAUGUCACCCGCGUUA	20.2	45.3		
